Experimental data: ChEMBL document CHEMBL1137378, “Antibacterial agent discovery using thymidylate synthase biolibrary screening” (J Med Chem, 2006)
Converted amounts (≈) assume the structure as drawn.

How the values were obtained:
Vero [1] = assay: Cytotoxicity against Vero cells measured as percent of cell growth at 12.05 mg/L relative to control by MTT assay; assay type: functional, Chlorocebus sabaeus
Method in brief: (§1)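 VERO cells grown in MEM with 5% heat-inactivated (56 °C, 30 min) FCS, penicillin, streptomycin and L-glutamine. Cultures were watched for 2 days and live cells counted. Cells were then exposed to increasing compound concentrations; wells with cells only served as control. After 24 h, mitochondrial dehydrogenase activity was read by MTT. Trypan blue exclusion was also run.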

Enterococcus gallinarum [2] = assay: Antibacterial activity against multiresistant Enterococcus gallinarum 64; assay type: functional
Method in brief: (§2)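 Clinical multidrug-resistant isolates from hospitalized patients' blood or urine. Bacteria grown in Mueller-Hinton broth at 37 °C for 24 h. Exponential-phase cultures diluted in sterile liquid medium to a final inoculum of about 1 × 10⁴ CFU/mL, then exposed to increasing compound concentrations. Inhibitor stocks in DMSO. MIC (µg/mL) taken as the lowest concentration with no evident bacterial growth.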

Enterococcus faecalis = assay: Antibacterial activity against Enterococcus faecalis ATCCC29212; assay type: functional
Method in brief: (§3)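 Wild-type strain panel (18 Gram-positive and Gram-negative strains). Bacteria grown in Mueller-Hinton broth at 37 °C for 24 h. Exponentially growing cultures diluted in sterile liquid medium to a final inoculum of about 1 × 10⁴ CFU/mL, then exposed to increasing compound concentrations. MIC taken as the lowest concentration with no evident bacterial growth.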

Staphylococcus aureus [3] = assay: Antibacterial activity against multiresistant Staphylococcus aureus 15; assay type: functional; method in brief: as §2
Enterococcus faecium [4] = assay: Antibacterial activity against multiresistant Enterococcus faecium 6; assay type: functional; method in brief: as §2
[5] = system: Staphylococcus epidermidis; assay: Antibacterial activity against multiresistant Staphylococcus epidermidis 45; assay type: functional; method in brief: as §2
Listeria monocytogenes [6] = assay: Antibacterial activity against Listeria monocytogenes 4; assay type: functional; method in brief: as §3
[7] = system: Staphylococcus haemolyticus; assay: Antibacterial activity against Staphylococcus haemolyticus ATCC 2997; assay type: functional; method in brief: as §3
Listeria monocytogenes [8] = assay: Antibacterial activity against Listeria monocytogenes 5; assay type: functional; method in brief: as §3
Vero [9] = assay: Cytotoxicity against Vero cells measured as percent of cell growth at 6.25 mg/L relative to control by MTT assay; assay type: functional, Chlorocebus sabaeus; method in brief: as §1
Enterococcus faecium [10] = assay: Antibacterial activity against multiresistant Enterococcus faecium 28; assay type: functional; method in brief: as §2
[11] = system: Staphylococcus epidermidis; assay: Antibacterial activity against multiresistant Staphylococcus epidermidis 50; assay type: functional; method in brief: as §2
Listeria monocytogenes [12] = assay: Antibacterial activity against Listeria monocytogenes 3; assay type: functional; method in brief: as §3
[13] = system: Staphylococcus haemolyticus; assay: Antibacterial activity against multiresistant Staphylococcus haemolyticus 56; assay type: functional; method in brief: as §2
[14] = system: Staphylococcus epidermidis; assay: Antibacterial activity against multiresistant Staphylococcus epidermidis 39; assay type: functional; method in brief: as §2
Listeria monocytogenes [15] = assay: Antibacterial activity against Listeria monocytogenes 6; assay type: functional; method in brief: as §3
Listeria monocytogenes [16] = assay: Antibacterial activity against Listeria monocytogenes 7; assay type: functional; method in brief: as §3
Enterococcus gallinarum [17] = assay: Antibacterial activity against multiresistant Enterococcus gallinarum 37; assay type: functional; method in brief: as §2
Staphylococcus aureus [18] = assay: Antibacterial activity against multiresistant Staphylococcus aureus 27; assay type: functional; method in brief: as §2
Staphylococcus aureus [19] = assay: Antibacterial activity against Staphylococcus aureus 341; assay type: functional; method in brief: as §3
Citrobacter = assay: Antibacterial activity against Citrobacter 224; assay type: functional; method in brief: as §3
[20] = system: Staphylococcus epidermidis; assay: Antibacterial activity against multiresistant Staphylococcus epidermidis 32; assay type: functional; method in brief: as §2
Dihydrofolate reductase = molecular target: T1, Dihydrofolate reductase (Homo sapiens, UniProt P00374); assay: Inhibition of human dihydrofolate reductase
T1 sequence (P00374 whole entry): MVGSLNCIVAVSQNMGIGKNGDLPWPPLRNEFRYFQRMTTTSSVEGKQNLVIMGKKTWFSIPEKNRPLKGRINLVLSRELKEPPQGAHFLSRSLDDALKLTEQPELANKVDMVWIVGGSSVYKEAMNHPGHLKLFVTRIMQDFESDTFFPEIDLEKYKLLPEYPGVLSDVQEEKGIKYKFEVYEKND
Method in brief: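 Purified human DHFR assayed spectrophotometrically at 25 °C by the fall in A340 on DHF reduction. Ki from steady-state kinetics.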

Vero [21] = assay: Cytotoxicity against Vero cells measured as percent of cell growth at 1.56 mg/L relative to control by MTT assay; assay type: functional, Chlorocebus sabaeus; method in brief: as §1
[22] = system: Staphylococcus haemolyticus; assay: Antibacterial activity against multiresistant Staphylococcus haemolyticus 51; assay type: functional; method in brief: as §2
Escherichia coli [23] = assay: Antibacterial activity against Escherichia coli 292; assay type: functional; method in brief: as §3
[24] = system: Staphylococcus epidermidis; assay: Antibacterial activity against multiresistant Staphylococcus epidermidis 36; assay type: functional; method in brief: as §2
[25] = system: Staphylococcus epidermidis; assay: Antibacterial activity against multiresistant Staphylococcus epidermidis 48; assay type: functional; method in brief: as §2
Staphylococcus aureus [26] = assay: Antibacterial activity against multiresistant Staphylococcus aureus 17; assay type: functional; method in brief: as §2
Vero [27] = assay: Cytotoxicity against Vero cells measured as percent of cell growth at 25 mg/L relative to control by MTT assay; assay type: functional, Chlorocebus sabaeus; method in brief: as §1
Listeria monocytogenes [28] = assay: Antibacterial activity against Listeria monocytogenes ATCC 4428; assay type: functional; method in brief: as §3
[29] = system: Staphylococcus epidermidis; assay: Antibacterial activity against multiresistant Staphylococcus epidermidis 42; assay type: functional
Enterococcus faecium [30] = assay: Antibacterial activity against multiresistant Enterococcus faecium 52; assay type: functional; method in brief: as §2
Vero [31] = assay: Cytotoxicity against Vero cells measured as percent of cell growth at 3.12 mg/L relative to control by MTT assay; assay type: functional, Chlorocebus sabaeus; method in brief: as §1
[32] = system: Staphylococcus epidermidis; assay: Antibacterial activity against multiresistant Staphylococcus epidermidis 33; assay type: functional
[33] = system: Staphylococcus saprophyticus; assay: Antibacterial activity against Staphylococcus saprophyticus ATCC 15305; assay type: functional; method in brief: as §3
[34] = system: Staphylococcus epidermidis; assay: Antibacterial activity against multiresistant Staphylococcus epidermidis 21; assay type: functional; method in brief: as §2
Escherichia coli [35] = assay: Antibacterial activity against Escherichia coli 256; assay type: functional; method in brief: as §3
Listeria monocytogenes [36] = assay: Antibacterial activity against Listeria monocytogenes 8; assay type: functional; method in brief: as §3
Staphylococcus aureus [37] = assay: Antibacterial activity against Staphylococcus aureus ATCC 29213; assay type: functional; method in brief: as §3
Staphylococcus aureus [38] = assay: Antibacterial activity against multiresistant Staphylococcus aureus 9; assay type: functional; method in brief: as §2
Staphylococcus aureus [39] = assay: Antibacterial activity against Staphylococcus aureus K28; assay type: functional; method in brief: as §3
Enterococcus faecium [40] = assay: Antibacterial activity against multiresistant Enterococcus faecium 57; assay type: functional; method in brief: as §2
Streptococcus = assay: Antibacterial activity against Streptococcus 42; assay type: functional; method in brief: as §3
[41] = system: Staphylococcus epidermidis; assay: Antibacterial activity against multiresistant Staphylococcus epidermidis 30; assay type: functional; method in brief: as §2
Staphylococcus aureus [42] = assay: Antibacterial activity against Staphylococcus aureus 343; assay type: functional; method in brief: as §3
[43] = system: Staphylococcus epidermidis; assay: Antibacterial activity against multiresistant Staphylococcus epidermidis […]; assay type: functional
Vero [44] = assay: Cytotoxicity against Vero cells measured as percent of cell growth at 50 mg/L relative to control by MTT assay; assay type: functional, Chlorocebus sabaeus; method in brief: as §1

Compound: O=C1OC(c2ccc(O)c(Cl)c2)(c2ccc(O)c(Cl)c2)c2cccc3cccc1c23
- Activity (Vero [1]): 90%
- MIC (Enterococcus gallinarum [2]): 2.5 µg/mL (≈ 5.72 µM)
- MIC (Enterococcus faecalis): 10 µg/mL (≈ 22.9 µM)
- MIC (Staphylococcus aureus [3]): > 65 µg/mL
- MIC (Enterococcus faecium [4]): 10 µg/mL (≈ 22.9 µM)
- MIC [5]: > 65 µg/mL
- MIC (Listeria monocytogenes [6]): 10 µg/mL (≈ 22.9 µM)
- MIC [7]: 2.5 µg/mL (≈ 5.72 µM)
- MIC (Listeria monocytogenes [8]): 5 µg/mL (≈ 11.4 µM)
- Activity (Vero [9]): 90%
- MIC (Enterococcus faecium [10]): > 75 µg/mL
- MIC [11]: > 65 µg/mL
- MIC (Listeria monocytogenes [12]): 2.5 µg/mL (≈ 5.72 µM)
- MIC [13]: > 65 µg/mL
- MIC [14]: 2.5 µg/mL (≈ 5.72 µM)
- MIC (Listeria monocytogenes [15]): 10 µg/mL (≈ 22.9 µM)
- MIC (Listeria monocytogenes [16]): 5 µg/mL (≈ 11.4 µM)
- MIC (Enterococcus gallinarum [17]): 10 µg/mL (≈ 22.9 µM)
- MIC (Staphylococcus aureus [18]): > 65 µg/mL
- MIC (Staphylococcus aureus [19]): 5 µg/mL (≈ 11.4 µM)
- MIC (Citrobacter): > 25 µg/mL
- MIC [20]: > 65 µg/mL
- Ki (Dihydrofolate reductase): 5.2 µM
- Activity (Vero [21]): 90%
- MIC [22]: > 65 µg/mL
- MIC (Escherichia coli [23]): > 25 µg/mL
- MIC [24]: > 65 µg/mL
- MIC [25]: > 65 µg/mL
- MIC (Staphylococcus aureus [26]): > 65 µg/mL
- Activity (Vero [27]): 70%
- MIC (Listeria monocytogenes [28]): 5 µg/mL (≈ 11.4 µM)
- MIC [29]: 5 µg/mL (≈ 11.4 µM)
- MIC (Enterococcus faecium [30]): > 65 µg/mL
- Activity (Vero [31]): 90%
- MIC [32]: > 65 µg/mL
- MIC [33]: 2.5 µg/mL (≈ 5.72 µM)
- MIC [34]: > 65 µg/mL
- MIC (Escherichia coli [35]): > 25 µg/mL
- MIC (Listeria monocytogenes [36]): 5 µg/mL (≈ 11.4 µM)
- MIC (Staphylococcus aureus [37]): 5 µg/mL (≈ 11.4 µM)
- MIC (Staphylococcus aureus [38]): > 65 µg/mL
- MIC (Staphylococcus aureus [39]): > 25 µg/mL
- MIC (Enterococcus faecium [40]): 10 µg/mL (≈ 22.9 µM)
- MIC (Streptococcus): 5 µg/mL (≈ 11.4 µM)
- MIC [41]: > 65 µg/mL
- MIC (Staphylococcus aureus [42]): 5 µg/mL (≈ 11.4 µM)
- MIC [43]: > 65 µg/mL
- Activity (Vero [44]): 58%
